Screens from PubChem BioAssay.
Hits are enriched below; roughly 3.5% of the tested compounds scored in any of these assays.
MrgX1 allo act = positive allosteric modulators of MrgX1, primary screen, HEK293 cells, Fluo-4 calcium flux | Mas-related G-protein coupled receptor member X1 (Homo sapiens), Q96LB2 | FDSS; active compounds read high | B-score at 10 µM | 310,000 tested, 0.63% active | AID 588675, 2011;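 active = plate-corrected calcium response at least 3 library SD above typical, normal starting fluorescence, not activating the receptor alone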;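 note: compound read alongside a low EC10 to EC30 dose of BAM8-22 agonist; peak minus trough fluorescence over baseline measured at the second addition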
Target sequence (Q96LB2 whole entry, looked up): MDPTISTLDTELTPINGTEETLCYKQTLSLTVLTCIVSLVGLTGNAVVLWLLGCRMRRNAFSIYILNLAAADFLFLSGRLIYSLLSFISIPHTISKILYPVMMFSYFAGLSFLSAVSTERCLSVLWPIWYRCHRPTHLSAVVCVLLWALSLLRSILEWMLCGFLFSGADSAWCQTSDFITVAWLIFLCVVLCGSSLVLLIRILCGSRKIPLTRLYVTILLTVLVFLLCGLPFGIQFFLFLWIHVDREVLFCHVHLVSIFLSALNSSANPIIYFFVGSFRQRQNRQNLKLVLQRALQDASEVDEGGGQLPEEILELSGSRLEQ
MrgX1 antagonist = antagonists of human MrgX1 receptor, primary screen, HEK293 cells, Fluo-4 calcium flux; AID 588676, 2011; Mas-related G-protein coupled receptor member X1 (Homo sapiens), Q96LB2; BAM8-22 antagonism; active compounds read low; B-score at 10 µM; 310,000 tested, 1.3% active;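 active = calcium-response B-score plate-corrected more than 3 library SD below zero, starting fluorescence within 5 deviations, no agonist response on first addition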;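 note: peak minus trough fluorescence over baseline after final BAM8-22 challenge near maximal dose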
MrgX1 ag = agonists of human MrgX1 receptor, primary screen, HEK293 cells, Fluo-4 calcium flux | B-score at 10 µM | Fluo-4 calcium fluorescence, agonist mode; active compounds read high | Mas-related G-protein coupled receptor member X1 (Homo sapiens), Q96LB2 | 310,000 tested, 0.44% active;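 active = calcium response B-score plate-corrected fluorescence ratio at least 3 library SD, with starting fluorescence B-score inside 5 SD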
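Material: MrgX1-expressing HEK293 cells; input: 15,000 cells per well; doses: test compound given as first of three sequential additions; schedule: overnight plating before 1 h dye loading; technique: Fluo-4 NW calcium-flux fluorescence, kinetic read; evaluation: baseline-normalised fluorescence change ratio, B-scored; control set: plate-wise positive and negative controls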
RGS4 pot = RGS4 potentiators or activators, primary screen, cell-based, HEK293 M3R inducible RGS4, calcium flux. 310,000 tested, 0.92% active. carbachol calcium flux Fluo4; active compounds read low. B-score at 10 µM;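 active = B-score of the integrated calcium signal more than 4 SD below the library mean, with starting fluorescence not abnormally high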;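 note: negative B-score means reduced calcium response which marks RGS4 activation or potentiation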
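System – HEK293 FlpIn-TREx cells, stable M3R, doxycycline-inducible RGS4 · Reagent – ECmax carbachol challenge · Times – compound preincubation 20 min at room temperature before agonist · Technique – Fluo4 fluorescence kinetic imaging of calcium · Measure – B score of integrated Fluo4 ratio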
RGS4 block = RGS4 inhibitors, primary screen, cell-based, HEK293 M3R inducible RGS4, calcium flux; Regulator of G-protein signaling 4 (Homo sapiens), P49798; Fluo-4 calcium flux; active compounds read high; triggered by carbachol at its EC20; B-score at 10 µM; 310,000 tested, 0.45% active;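 active = B-score, a plate-corrected calcium signal, over three deviations above library mean, with baseline fluorescence within five deviations of library mean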;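 note: RGS4 expression induced by doxycycline in cells with stable M3 receptor; B-score is computed from the integrated fluorescence ratio over baseline after carbachol; higher B-score means a larger calcium signal and so more RGS4 inhibition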
Target sequence (P49798 whole entry, looked up): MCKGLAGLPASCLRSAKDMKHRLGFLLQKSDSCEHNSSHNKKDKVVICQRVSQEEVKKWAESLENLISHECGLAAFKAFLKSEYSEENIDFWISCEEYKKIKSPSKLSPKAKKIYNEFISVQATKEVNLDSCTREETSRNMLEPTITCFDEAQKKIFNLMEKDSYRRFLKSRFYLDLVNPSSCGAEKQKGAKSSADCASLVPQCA
Active calls of the source: *; i = inactive; . = no result given.

SMILES	MrgX1 allo act	MrgX1 antagonist	MrgX1 ag	RGS4 pot	RGS4 block
C/C(=C/CCC(C)[C@H]1CC[C@@]2(C)C3=C(CC[C@]12C)[C@@]1(C)CCC(=O)C(C)(C)[C@@H]1CC3)C(=O)O (stereo not given in full)	i	i	i	-12*	i
CSc1ccc(S(=O)(=O)NCC(=O)OCC(=O)N(C)Cc2ccccc2)cc1[N+](=O)[O-]	i	i	i	i	i
O=C(OCc1ccc(F)cc1)c1ccc2ccccc2n1	i	i	i	i	i
C=CC[n+]1c(-c2ccccc2)csc1NC(C)(C)C	i	-4.9*	i	i	i
O=C(C1=COCCO1)N1CCN(S(=O)(=O)c2cccc(Cl)c2Cl)CC1	i	-5.7*	i	i	i
Cc1ccc(SCc2cc(-c3ccc(Cl)cc3)on2)cc1	i	i	i	-7.6*	i
O=C(/C=C/c1cccs1)N1CCC2(CC1)Oc1ccc(Cl)cc1C(=O)C21CC(c2ccc(Cl)cc2)=NO1 (stereo not given)	i	i	i	i	i
COc1cc(Cl)cc2c1Sc1ccccc1/C2=C/CCN(C)C	i	i	i	-7.1*	i
CC(C)c1ccc(OCCCCN2CCCCC2)cc1	i	i	i	i	i
CCC(C)(C)NC(=O)C(c1ccc(F)cc1)N(Cc1cccc(OC)c1)C(=O)c1cnccn1 (stereo not given)	i	i	i	i	i
C=C(c1ccccc1)c1ccccc1N	i	i	i	i	i
O=C(O)CCCNC(=O)c1cccc(C(=O)NCCCC(=O)O)n1	i	i	i	i	i
Cc1ccc(NS(=O)(=O)N(C)C)cc1	i	i	i	i	i
O=C(/C=C/c1ccc(Cl)cc1)c1cccnc1	i	i	i	i	i
CC(C)C1OC2c3cccc4cccc(c34)C2N1c1ccccc1 (stereo not given)	i	i	39*	i	i
Cc1ccc(/C=N/NC(=O)Cc2cccn2C)cc1	6.7*	i	i	i	i
CN1C2CCC1/C(=C\c1ccc(F)cc1)C(=O)/C2=C/c1ccc(F)cc1	7*	i	i	i	i
COc1cc(/C=C2\C(=N)N3N=C(C)SC3=NC2=O)cc(Cl)c1OCCOc1ccc(NC(C)=O)cc1	7.6*	i	i	i	i
CN1CCN(C2Cc3cc(F)ccc3Sc3ccc(Cl)cc32)CC1 (stereo not given)	i	i	i	-8.3*	i
Cc1ccc(NC(=O)CN2C(=O)S/C(=C/c3ccc(-c4cc(C(=O)O)ccc4C)o3)C2=O)cc1C	i	i	i	i	i
CCCCn1c(C(C)NC(=O)CC)nc2ccccc21 (stereo not given)	i	i	i	i	i
COc1ccc(-c2csc3ncnc(NCCO)c23)cc1	i	i	i	i	i
O=C(c1cn2ccccc2n1)N1CCCC(Nc2ccc(F)c(F)c2)C1 (stereo not given)	i	i	i	i	i
O=C(CSc1ccc(F)cc1)Nc1ccccc1N1CCOCC1	i	i	i	i	i
CC1(c2ccc(OC(F)F)cc2)NC(=O)N(CC(=O)Nc2ccc(OC(F)F)cc2)C1=O (stereo not given)	i	-12*	i	i	i
SMILES	MrgX1 allo act	MrgX1 antagonist	MrgX1 ag	RGS4 pot	RGS4 block
Cc1ccc(CC(=O)N2CC(C)OC(C)C2)cc1 (stereo not given)	i	i	i	i	i
OCCNCCCCOc1ccc(OCc2ccccc2)cc1	i	i	i	i	i
N/C(=N\OC(=O)c1cccs1)c1ccc(Cl)cc1	i	-5.8*	i	i	i
C=CCN1C(=O)C(CC(=O)Nc2ccccc2)N(Cc2ccccn2)C1=S (stereo not given)	i	i	i	i	i
O=C(Nc1ccc(C(O)(C(F)(F)F)C(F)(F)F)cc1)c1ccc(Cl)c([N+](=O)[O-])c1	i	i	i	-8.8*	i
O=C(CCc1ccccc1)Nc1nc2c(F)cc(F)cc2s1	i	i	i	i	i
Cc1ccc(NC(=O)c2cccnc2)cc1S(=O)(=O)N(C)C	i	i	i	i	i
COc1ccc(OCC(=O)NNC(=S)NC(=O)C2CCCCC2)cc1	i	i	50*	i	i
Cc1ccc(-c2c[n+]3c(n2-c2ccccc2)SCC3)cc1	i	i	i	i	i
O=C(Nc1ccc2c(c1)OCCO2)C1CCCN(S(=O)(=O)c2cccnc2)C1 (stereo not given)	i	i	i	i	i
COc1cc(CCC(=O)Nc2nnc(-c3cccnc3)s2)cc(OC)c1OC	i	i	i	i	i
O=C(CNC(=O)c1cccs1)OCC(=O)c1ccccc1	i	i	i	i	i
COc1ccc(/C=N/NC(=O)COc2ccc3ccccc3c2)c(C(=O)O)c1OC	i	-5.4*	i	i	i
COc1ccc(C(=O)OCCc2sc[n+](CC(=O)c3ccccc3)c2C)cc1	i	i	i	-11*	i
COC(=O)c1c(-c2cccc(C)c2)csc1NC(=O)C1CCCO1 (stereo not given)	i	i	i	i	i
O=C1NC(=S)S/C1=C\c1coc2ccccc2c1=O	7.6*	i	i	i	i
CCN1C(=O)/C(=C\N2CCN(C)CC2)SC1=S	i	-4.6*	i	i	i
CC(C)CCC(CC(C)O)c1n[nH]c(=S)n1-c1ccccc1 (stereo not given)	i	-4.9*	i	i	i
O=C(Nc1ccccc1)Nc1ccccc1C(=O)NCCCN1CCOCC1	i	i	i	i	i
CC(=O)Nc1ccc(S(=O)(=O)N2CCC(c3nc4ccc(C)cc4[nH]3)CC2)cc1	i	i	i	i	i
O=c1ccc2cc3c([nH]c4ccc(Br)cc43)oc-2c1O	11*	i	i	i	i
